Calls of active or inactive are those of the source. The calls are words filed in the database; no cut-off is given here.
Key:
[1] = target: Serine/threonine-protein kinase PLK1 (Homo sapiens) (UniProt P53350); assay: Inhibition of PLK1 in human A2780 cells assessed as increased Histone H3 phosphorylation on Ser10 by Western blotting analysis; assay type: cell-based
A2780 [2] = assay: Induction of cell cycle arrest in human A2780 cells assessed as accumulation of cells in G2/M phase by measuring Histone H3 phosphorylation on Ser10 incubated for 24 hrs by Western blotting analysis; assay type: functional, cell-based; settings: dose 0.02-0.2 µmol/L
Method in brief: (§1)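 A2780 ovarian carcinoma cells treated 24 h with a range of concentrations, with DMSO and nocodazole controls. 20 µg protein extract separated by SDS-PAGE and immunoblotted with chemiluminescent detection. Probed for total and phospho-Thr210 PLK1, phospho-Ser10 histone H3, phospho-Thr199 NPM and phospho-Tyr15 CDK1. Total NPM, tubulin and total CDK1 served as loading controls.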

A2780 [3] = assay: Induction of cell cycle arrest in human A2780 cells assessed as accumulation of cells in G2/M phase by measuring PLK1 phosphorylation on Thr210 incubated for 24 hrs by Western blotting analysis; assay type: functional, cell-based; settings: dose 0.02-0.2 µmol/L; method in brief: as §1
A2780 [4] = assay: Induction of cell cycle arrest in human A2780 cells assessed as accumulation of cells in G2/M phase by measuring upregulated PLK1 expression incubated for 24 hrs by Western blotting analysis; assay type: functional, cell-based; settings: dose 0.02-0.2 µmol/L; method in brief: as §1
A2780 [5] = assay: Induction of cell cycle arrest in human A2780 cells assessed as accumulation of cells in G2/M phase by measuring CDK1 phosphorylation on Tyr15 incubated for 24 hrs by Western blotting analysis; assay type: functional, cell-based; settings: dose 0.02-0.2 µmol/L; method in brief: as §1
A2780 [6] = assay: Induction of cell cycle arrest in human A2780 cells assessed as accumulation of cells in G2/M phase by measuring NPM phosphorylation on Thr199 incubated for 24 hrs by Western blotting analysis; assay type: functional, cell-based; settings: dose 0.02-0.2 µmol/L; method in brief: as §1
[7] = target: Serine/threonine-protein kinase PLK1 (Homo sapiens) (UniProt P53350); assay: Inhibition of PLK1 in human A2780 cells assessed as decreased TCTP phosphorylation on Ser46 by Western blotting analysis; settings: time 1.0 hrs
[8] = target: Serine/threonine-protein kinase PLK1 (Homo sapiens) (UniProt P53350); assay: Inhibition of PLK1 in human A2780 cells assessed as increased NPM phosphorylation on Thr199 by Western blotting analysis; assay type: cell-based
[9] = Antitumor activity against human Acute myeloid leukemic cell xenografted in nu/nu mouse assessed as increase in median survival time at 75 mg/kg, iv administered for 5 days and measured after 7 days in presence of NMS-P937 (reference value: 34 days); assay type: functional, Leukemia cell; settings: time 5 day
HT-29 = assay: Antitumor activity against human HT-29 cells xenografted in nu/nu mouse assessed as tumor growth inhibition at 45 mg/kg, iv administered for 4 days relative to control; assay type: functional; settings: HT-29, 96 h, time 4 day, read-out: TGI
[10] = Antitumor activity against human Acute myeloid leukemic cell xenografted in nu/nu mouse assessed as increase in median survival time at 75 mg/kg, iv administered for 5 days and measured after 7 days (reference value: 34 days); assay type: functional, Leukemia cell; settings: time 5 day

Serine/threonine-protein kinase PLK1 (Homo sapiens), sequence (P53350 whole entry): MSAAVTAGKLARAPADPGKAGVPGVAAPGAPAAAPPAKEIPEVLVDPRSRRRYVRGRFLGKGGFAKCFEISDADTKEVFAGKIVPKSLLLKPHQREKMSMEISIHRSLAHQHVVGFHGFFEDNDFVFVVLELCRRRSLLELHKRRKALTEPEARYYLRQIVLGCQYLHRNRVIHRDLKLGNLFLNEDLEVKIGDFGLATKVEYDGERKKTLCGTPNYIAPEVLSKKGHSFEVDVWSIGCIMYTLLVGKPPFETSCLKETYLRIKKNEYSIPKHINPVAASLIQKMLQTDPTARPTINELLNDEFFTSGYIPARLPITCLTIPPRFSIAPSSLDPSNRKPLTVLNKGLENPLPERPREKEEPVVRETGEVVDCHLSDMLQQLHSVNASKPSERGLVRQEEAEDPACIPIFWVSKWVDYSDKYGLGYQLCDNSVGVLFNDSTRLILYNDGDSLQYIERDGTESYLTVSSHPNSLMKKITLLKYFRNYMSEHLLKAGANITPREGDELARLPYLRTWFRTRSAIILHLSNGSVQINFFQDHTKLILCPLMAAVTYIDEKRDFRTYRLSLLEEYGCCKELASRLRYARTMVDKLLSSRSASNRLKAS

Structure (SMILES): COC(=O)Nc1nc2cc(C(=O)c3cccs3)ccc2[nH]1
- inhibition [1]: Active
- Activity (A2780 [2]): Active
- Activity (A2780 [3]): Active
- Activity (A2780 [4]): Active
- Activity (A2780 [5]): Active
- Activity (A2780 [6]): Active
- inhibition [7]: Active
- inhibition [8]: Active

Structure (SMILES): CCc1c2c(nc3ccc(OC(=O)N4CCC(N5CCCCC5)CC4)cc13)-c1cc3c(c(=O)n1C2)COC(=O)[C@]3(O)CC [IRINOTECAN]
- Time [9]: 79 days
- inhibition in vivo at 45 mg/kg (HT-29): 64%
- Time [10]: 67 days

Reference: ChEMBL document CHEMBL5678806, “NMS-P937, an orally available, specific small-molecule polo-like kinase 1 inhibitor with antitumor activity in solid and hematologic malignancies” (Mol Cancer Ther, 2012)
